Measured values: ChEMBL document CHEMBL1140136, “Structural modifications of N-(1,2,3,4-tetrahydronaphthalen-1-yl)-4-aryl-1-piperazinehexanamides: influence on lipophilicity and 5-HT7 receptor activity. Part III” (J Med Chem, 2008)
Calls of active or inactive are those of the source. The rule behind the calls is not given here.

What was measured:
[1] = Selectivity for rat cloned 5HT7 over human cloned 5HT1A
[2] = Selectivity for rat cloned 5HT7 over human cloned dopamine D2
[3] = target: 5-hydroxytryptamine receptor 7 (Rattus norvegicus, UniProt P32305); experiment: Displacement of [3H]LSD from rat cloned 5HT7 receptor expressed in HEK293 cells; format: cell-based
Sequence of 5-hydroxytryptamine receptor 7 (Rattus norvegicus, UniProt P32305) (P32305 whole entry): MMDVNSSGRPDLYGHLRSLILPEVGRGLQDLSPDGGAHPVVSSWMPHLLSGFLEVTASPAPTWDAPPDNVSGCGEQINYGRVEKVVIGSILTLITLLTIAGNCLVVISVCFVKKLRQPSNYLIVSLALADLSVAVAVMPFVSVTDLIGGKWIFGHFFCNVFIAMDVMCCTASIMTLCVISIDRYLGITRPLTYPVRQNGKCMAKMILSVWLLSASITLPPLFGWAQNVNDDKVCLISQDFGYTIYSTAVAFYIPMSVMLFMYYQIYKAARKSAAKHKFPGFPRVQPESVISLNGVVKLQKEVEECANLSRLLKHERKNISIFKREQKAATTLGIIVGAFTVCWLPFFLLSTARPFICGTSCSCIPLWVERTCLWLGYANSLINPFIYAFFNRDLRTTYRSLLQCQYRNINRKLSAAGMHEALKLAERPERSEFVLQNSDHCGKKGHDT
In short: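 Rat recombinant 5-HT7 membranes (30 µg) from HEK-293 cells, with 2.5 nM [3H]-LSD and 6-9 compound concentrations. Incubated 60 min at 37 °C in 50 mM Tris, 10 mM MgCl2, 0.5 mM EDTA, pH 7.4, then filtered. Nonspecific binding with 10 µM 5-CT. Ki via Cheng-Prusoff; three experiments in triplicate.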

[4] = target: T1, 5-hydroxytryptamine receptor 1A (Homo sapiens, UniProt P08908); experiment: Displacement of [3H]8-OH-DPAT from human cloned 5HT1A receptor expressed in HEK293 cells; format: cell-based
T1 sequence (P08908 whole entry): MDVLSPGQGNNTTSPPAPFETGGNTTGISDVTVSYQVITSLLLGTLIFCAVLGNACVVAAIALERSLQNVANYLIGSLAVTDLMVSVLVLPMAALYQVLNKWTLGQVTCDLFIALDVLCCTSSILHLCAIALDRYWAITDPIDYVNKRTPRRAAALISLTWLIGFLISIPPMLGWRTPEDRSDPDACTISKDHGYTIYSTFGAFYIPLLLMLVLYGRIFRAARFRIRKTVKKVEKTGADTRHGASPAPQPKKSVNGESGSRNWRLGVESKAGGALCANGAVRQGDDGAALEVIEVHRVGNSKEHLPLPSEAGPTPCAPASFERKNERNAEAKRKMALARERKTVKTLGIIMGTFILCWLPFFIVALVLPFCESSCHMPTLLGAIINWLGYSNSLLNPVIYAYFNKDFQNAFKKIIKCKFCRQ
In short: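 Membranes (40 µg) from HEK-293 cells stably expressing human 5-HT1A, with 1.0 nM [3H]-8-OH-DPAT and compound (0.1 nM-10 µM). Incubated 120 min at 37 °C in 50 mM Tris-HCl pH 7.4, 5 mM MgSO4, then filtered. Nonspecific binding with 10 µM 5-HT. Ki by nonlinear fit and Cheng-Prusoff; three experiments in triplicate.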

[5] = target: D(2) dopamine receptor (Homo sapiens, UniProt P14416); experiment: Displacement of [3H]spiroperidol from human cloned dopamine D2L receptor expressed in rat C6 cells; format: cell-based
Sequence of D(2) dopamine receptor (P14416 whole entry): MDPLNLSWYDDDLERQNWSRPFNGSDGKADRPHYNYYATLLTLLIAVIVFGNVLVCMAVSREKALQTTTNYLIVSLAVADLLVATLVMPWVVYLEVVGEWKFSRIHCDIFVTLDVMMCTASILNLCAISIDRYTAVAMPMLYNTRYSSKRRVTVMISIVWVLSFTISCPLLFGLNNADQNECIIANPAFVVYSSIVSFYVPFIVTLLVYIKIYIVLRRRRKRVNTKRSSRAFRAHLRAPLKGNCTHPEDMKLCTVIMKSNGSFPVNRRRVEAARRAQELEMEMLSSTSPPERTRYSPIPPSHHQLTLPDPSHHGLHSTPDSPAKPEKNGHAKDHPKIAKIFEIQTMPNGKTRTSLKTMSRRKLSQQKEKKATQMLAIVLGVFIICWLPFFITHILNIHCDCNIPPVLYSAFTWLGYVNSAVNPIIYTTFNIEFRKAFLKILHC

[6] = target: T2, 5-hydroxytryptamine receptor 7 (Cavia porcellus, UniProt P50407); experiment: Agonist activity at 5HT7 receptor assessed as relaxation of substance P-induced Dunkin-Hartley guinea pig ileum contraction; format: functional, tissue-based
T2 sequence (P50407 whole entry): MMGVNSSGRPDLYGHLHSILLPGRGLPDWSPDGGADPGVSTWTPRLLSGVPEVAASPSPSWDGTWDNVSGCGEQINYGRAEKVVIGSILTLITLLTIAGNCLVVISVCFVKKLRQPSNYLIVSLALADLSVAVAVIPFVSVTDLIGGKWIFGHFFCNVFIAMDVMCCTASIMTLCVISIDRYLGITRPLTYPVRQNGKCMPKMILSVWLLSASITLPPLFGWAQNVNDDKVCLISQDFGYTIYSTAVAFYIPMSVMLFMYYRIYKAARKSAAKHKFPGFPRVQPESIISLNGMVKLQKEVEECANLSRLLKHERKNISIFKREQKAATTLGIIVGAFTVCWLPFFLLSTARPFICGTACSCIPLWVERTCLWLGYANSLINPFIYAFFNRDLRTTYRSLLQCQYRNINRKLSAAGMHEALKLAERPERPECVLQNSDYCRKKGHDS
In short: (§1)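 Male Dunkin-Hartley guinea pigs (300-350 g); 3 cm proximal ileum segments were held under 1.0 g tension in Krebs-Henseleit at 37 °C, gassed with 95% O2/5% CO2. The bath contained 1 µM atropine, ketanserin and pyrilamine. Compound (0.001-10 µM) or the 5-CT reference was added 5 min before 100 nM substance P, giving noncumulative curves. Read-out was % reduction of contraction height; EC50 by nonlinear fitting.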

[7] = target: 5-hydroxytryptamine receptor 7 (Cavia porcellus) (UniProt P50407); experiment: Agonist activity at 5HT7 receptor assessed as relaxation of substance P-induced Dunkin-Hartley guinea pig ileum contraction relative to 5-carboxamidotryptamine; format: functional, tissue-based; parameters: scale not given: the % may be the effect or the level left; in short: as §1
Sequence of 5-hydroxytryptamine receptor 7 (Cavia porcellus) (P50407 whole entry): as above

[8] = Elimination half life in CD1 albino mouse brain at 10 mg/kg, ip; format: ADME, organism-based; parameters: dose 10 mg/kg, route intraperitoneal; conditions: read-out: beta t1/2
In short: (§2)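 Male CD1 albino mice (25-30 g), 10 mg/kg i.p., 3 mice per time point. Brains were removed, blotted, frozen, homogenized in water (1 g/10 mL) and extracted twice with hexane/isoamyl alcohol. Parent and 1-arylpiperazine metabolite were measured by RP-HPLC-UV at 230 nm. LLOQ about 0.1 µg/g; no residual-blood correction. Cmax read directly, AUC by linear trapezoidal rule, t1/2 by noncompartmental analysis.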

[9] = Cmax in CD1 albino mouse brain at 10 mg/kg, ip after 120 mins; format: ADME, organism-based; parameters: dose 10 mg/kg, route intraperitoneal; in short: as §2
[10] = system: Mus musculus; experiment: AUC in CD1 albino mouse brain at 10 mg/kg, ip; format: ADME, organism-based; parameters: dose 10 mg/kg, route intraperitoneal; conditions: in vivo; in short: as §2
[11] = target: T2, 5-hydroxytryptamine receptor 7; experiment: Antagonist activity at 5HT7 receptor assessed as inhibition of 2-[6-[4-(2-Diphenyl)-1-piperazinyl]-1-oxohexyl]-1,2,3,4-tetrahydroisoquinoline mediated relaxation of substance P-induced Dunkin-Hartley guinea pig ileum contraction; format: functional, tissue-based; conditions: read-out: pA2 (converted)
In short: (§3)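 Male Dunkin-Hartley guinea pigs (300-350 g); whole proximal ileal segments (~3 cm) held under 1.0 g tension in Krebs-Henseleit, 95% O2/5% CO2, 37 °C. Bath contained 1 µM atropine, ketanserin and pyrilamine. Contraction evoked by 100 nM substance P; agonist added 5 min before; selective 5-HT7 antagonist at 0.1-3 µM; isometric tension relaxation, noncumulative curves.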

[12] = target: T2, 5-hydroxytryptamine receptor 7; experiment: Antagonist activity at 5HT7 receptor assessed as inhibition of 4-(2-Diphenyl)-N-(4-pyridinylmethyl)-1-piperazinehexanamide mediated relaxation of substance P-induced Dunkin-Hartley guinea pig ileum contraction; format: functional, tissue-based; conditions: read-out: pA2 (converted); in short: as §3
[13] = target: T2, 5-hydroxytryptamine receptor 7; experiment: Antagonist activity at 5HT7 receptor assessed as inhibition of N-(4-Cyanophenylmethyl)-4-(2-diphenyl)-1-piperazinehexanamide mediated relaxation of substance P-induced Dunkin-Hartley guinea pig ileum contraction; format: functional, tissue-based; conditions: read-out: pA2 (converted); in short: as §3
[14] = Cmax in CD1 albino mouse brain at 10 mg/kg, ip after 60 mins; format: ADME, organism-based; parameters: dose 10 mg/kg, route intraperitoneal; in short: as §2
[15] = Plasma concentration in CD1 albino mouse at 10 mg/kg, ip after 1 hr; format: ADME, organism-based; parameters: dose 10 mg/kg, route intraperitoneal
In short: (§4)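 Male CD1 mice (25-30 g) received 10 mg/kg ip, with 3 mice per time point. Heparinized trunk blood gave plasma; brain was homogenized in water (1 g/10 mL). Samples were extracted with hexane/isoamyl alcohol and assayed by RP-HPLC-UV at 230 nm with an internal standard. Quantification limits were 0.1 µg/mL plasma and 0.1 µg/g brain. Cmax and its time were read from the data.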

[16] = Cmax in CD1 albino mouse brain at 10 mg/kg, ip after 30 mins; format: ADME, organism-based; parameters: dose 10 mg/kg, route intraperitoneal; in short: as §4
[17] = Cmax in CD1 albino mouse plasma at 10 mg/kg, ip after 15 mins
[18] = target: 5-hydroxytryptamine receptor 7 (Rattus norvegicus) (UniProt P32305); experiment: Displacement of [3H]LSD from rat cloned 5HT7 receptor expressed in HEK293 cells at […]; format: cell-based
Sequence of 5-hydroxytryptamine receptor 7 (Rattus norvegicus) (P32305 whole entry): as the sequence (P32305 whole entry) above

[19] = target: 5-hydroxytryptamine receptor 7 (Cavia porcellus) (UniProt P50407); experiment: Agonist activity at 5HT7 receptor assessed as relaxation of substance P-induced Dunkin-Hartley guinea pig ileum contraction at 2 mM; format: functional, tissue-based
In short: (§5)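 Guinea pig ileum was contracted by 100 nM substance P in Krebs-Henseleit with atropine, ketanserin and pyrilamine (1 µM each). Agonist tests were repeated after 5-HT7 desensitization: 60 min equilibration with 3 µM 5-CT, bath changed every 15 min. Relaxation was scored at single test concentrations as % reduction in contraction height.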

[20] = target: 5-hydroxytryptamine receptor 7 (Cavia porcellus) (UniProt P50407); experiment: Agonist activity at 5HT7 receptor assessed as relaxation of substance P-induced Dunkin-Hartley guinea pig ileum contraction at 3 mM; format: functional, tissue-based; in short: as §5
[21] = target: 5-hydroxytryptamine receptor 7 (Cavia porcellus) (UniProt P50407); experiment: Agonist activity at 5HT7 receptor assessed as relaxation of substance P-induced Dunkin-Hartley guinea pig ileum contraction at 1 mM; format: functional, tissue-based; in short: as §5
[22] = Cmax in CD1 albino mouse plasma at 10 mg/kg, ip after 30 mins; format: ADME, organism-based; parameters: dose 10 mg/kg, route intraperitoneal; in short: as §4
[23] = organism: Mus musculus; experiment: Ratio of plasma AUC to brain AUC in CD1 albino mouse; format: ADME, organism-based; conditions: in vivo
In short: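 Male CD1 mice (25-30 g) were dosed at 10 mg/kg ip, 3 per time point. Trunk blood plasma and brain homogenate were extracted with hexane/isoamyl alcohol and analysed by RP-HPLC-UV at 230 nm. Quantification limit was ~0.1 µg/mL or µg/g. AUC was calculated by the linear trapezoidal rule, noncompartmental, extrapolated to infinity where possible.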

[24] = Elimination half life in CD1 albino mouse plasma at 10 mg/kg, ip; conditions: read-out: beta t1/2
[25] = system: Mus musculus; experiment: Volume of distribution in CD1 albino mouse plasma at 10 mg/kg, ip; conditions: in vivo

Row | Ki [3] [nM] | Ki [4] [nM] | Ki [5] [nM] | SMILES | also measured
1 | 0.98 | 70 | 185 | O=C(CCCCCN1CCN(c2ccccc2-c2ccccc2)CC1)NCc1ccncc1 | Selectivity ratio [1]: 25; Selectivity ratio [2]: 95; EC50 [6]: 310 nM; Activity [7]: 87%
2 | 6 | 3.7 | 1.3 | CC(C)c1ccccc1N1CCN(CCCCCC(=O)N2CCc3ccccc3C2)CC1 | 
3 | 5.7 | 106 | 723 | CS(=O)(=O)Oc1ccc(CNC(=O)CCCCCN2CCN(c3ccccc3-c3ccccc3)CC2)cc1 | 
4 | 34.8 | 8.2 | 64 | CSc1ccccc1N1CCN(CCCCCC(=O)NCc2ccncc2)CC1 | 
5 | 8.3 | 124 | 93 | O=C(CCCCCN1CCN(c2ccccc2-c2ccccc2)CC1)N1Cc2ccccc2C1 | 
6 |  |  |  | c1ccc(-c2ccccc2N2CCNCC2)cc1 | half-life [8]: 1.45 h; Cmax [9]: 410 ng/g; AUC [10]: 94 µg/min/mL
7 | 296 | 43 | 311 | COc1ccccc1N1CCN(CCCCCC(=O)NCc2ccc(C#N)cc2)CC1 | 
8 | 71 | 29 | 91 | COc1ccccc1N1CCN(CCCCCC(=O)NCc2ccc(OS(C)(=O)=O)cc2)CC1 | 
9 |  |  |  | CC1CCN(CC[C@H]2CCCN2S(=O)(=O)c2cccc(O)c2)CC1 | Kb [11]: 15.8 nM; Kb [12]: 11 nM; Kb [13]: 20.4 nM
10 | 9 | 94 | 5.3 | CSc1ccccc1N1CCN(CCCCCC(=O)NCc2ccc(C#N)cc2)CC1 | 
11 |  |  |  | CSc1ccccc1N1CCNCC1 | half-life [8]: 1 h; AUC [10]: 85 µg/min/mL; Cmax [14]: 500 ng/g
12 | 215 | 139 | 9.2 | CC(C)c1ccccc1N1CCN(CCCCCC(=O)NCc2ccccc2)CC1 | 
13 | 54 | 22 | 65 | CC(C)c1ccccc1N1CCN(CCCCCC(=O)N2Cc3ccccc3C2)CC1 | 
14 | 76 | 57 | 7.8 | CC(C)c1ccccc1N1CCN(CCCCCC(=O)NCc2ccc(OS(C)(=O)=O)cc2)CC1 | 
15 | 32.9 | 2.04 | 40 | CSc1ccccc1N1CCN(CCCCCC(=O)N2CCc3ccccc3C2)CC1 | 
16 | 5.1 | 325 | 21 | CC(C)c1ccccc1N1CCN(CCCCCC(=O)NCc2ccncc2)CC1 | 
17 | 42 | 1.07 | 96 | CSc1ccccc1N1CCN(CCCCCC(=O)N2Cc3ccccc3C2)CC1 | 
18 |  |  |  | CSc1ccccc1N1CCN(CCCCCC(=O)NC2CCCc3ccccc32)CC1 (stereo not given) | concentration at 1 h [15]: < 100 ng/mL; Cmax [16]: 580 ng/g; half-life [8]: 0.333 h; Cmax [17]: 310 ng/mL
19 | 22 | 12 | 33 | CSc1ccccc1N1CCN(CCCCCC(=O)NCc2ccccc2)CC1 | 
20 | 3.81 | 95 | 362 | O=C(CCCCCN1CCN(c2ccccc2-c2ccccc2)CC1)N1CCc2ccccc2C1 | Selectivity ratio [1]: 25; Selectivity ratio [2]: 95; EC50 [6]: 490 nM; Activity [7]: 89%
21 |  | 161 | 503 | O=C(CCCCCN1CCN(c2ccccc2-c2ccccc2)CC1)NCc1ccccc1 | Activity [18]: 62%; Activity [19]: Active; Activity [20]: Active; Activity [21]: inactive; EC50 [6]: 4500 nM
22 |  |  |  | NCCc1c[nH]c2ccc(C(N)=O)cc12 | Activity [7]: 100%
23 | 8.6 | 53 | 20 | CC(C)c1ccccc1N1CCN(CCCCCC(=O)NCc2ccc(C#N)cc2)CC1 | 
24 | 31 | 40 | 22 | COc1ccccc1N1CCN(CCCCCC(=O)N2CCc3ccccc3C2)CC1 | 
25 | 389 | 19 | 501 | COc1ccccc1N1CCN(CCCCCC(=O)NCc2ccncc2)CC1 | 
26 | 179 | 3.2 | 730 | COc1ccccc1N1CCN(CCCCCC(=O)N2Cc3ccccc3C2)CC1 | 
27 | 224 | 13 | 226 | COc1ccccc1N1CCN(CCCCCC(=O)NCc2ccccc2)CC1 | 
28 | 0.58 |  | 142 | N#Cc1ccc(CNC(=O)CCCCCN2CCN(c3ccccc3-c3ccccc3)CC2)cc1 | Cmax [22]: 760 ng/mL; Ratio AUC [23]: 0.7; Cmax [16]: 540 ng/g; half-life [8]: 1.15 h; EC50 [6]: 600 nM; Activity [7]: 82%; half-life [24]: 1.08 h; Vd [25]: 11 L/kg
29 | 148 | 10.3 | 30 | CSc1ccccc1N1CCN(CCCCCC(=O)NCc2ccc(OS(C)(=O)=O)cc2)CC1 | 
